The values below come from ChEMBL document CHEMBL4706672 (J Med Chem, 2021).

Format in all cases: functional, cell-based
One experiment concerns HEK293. In words: Antiproliferative activity against human HEK293 cells assessed as reduction in cell viability incubated for 24 hrs by MTT assay. The conditions noted are these: HEK293, 24 h. The procedure, abridged: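 HEK-293 cells were treated with compound for 24 h, in parallel with the luciferase reporter assay. Viability was read by MTT absorbance at 570 nm, and IC50 was taken from three independent experiments.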
(Tetrazolium dyes change colour on reduction, which living cells bring about.)

A further experiment has as its system MIA PaCa-2. Briefly: Antiproliferative activity against human MIA PaCa-2 cells assessed as reduction in cell viability incubated for 3 days by MTT assay. The conditions noted are these: MIA PaCa-2, 72 h. The procedure, abridged:
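MTT assay. Cells were seeded at 3000–6000/well and incubated overnight, then exposed to compound or DMSO vehicle for 3 days in RPMI-1640 or DMEM with 10% FBS at 37 °C, 5% CO2. MTT (3 mg/ml) was added for 3 h at 37 °C, formazan was dissolved in DMSO and absorbance read at 570 nm. IC50 from three independent experiments, mean ± SD.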

The next experiment concerns BXPC-3. Briefly: Antiproliferative activity against human BxPC-3 cells assessed as reduction in cell viability incubated for 3 days by MTT assay. The conditions noted are these: BXPC-3, 72 h.

Usually IC50 stands for the concentration needed to halve the response being measured. `O=C1CCC(N2Cc3c(NCCOCCOCCNC(=O)c4cc5c(o4)C(=O)c4ccccc4C5=O)cccc3C2=O)C(=O)N1` (centres undefined): the 50% inhibitory concentration (IC50) in the experiment with HEK293 is greater than 30 µM; in the experiment on MIA PaCa-2, 13.7 µM.

As to `O=C1CCC(N2C(=O)c3cccc(NCCOCCOCCOCCOCCOCCOCCNC(=O)c4cc5c(o4)C(=O)c4ccccc4C5=O)c3C2=O)C(=O)N1` (centres undefined), the IC50 in the experiment with HEK293 was 10.8 µM; with MIA PaCa-2, 5 µM; in the experiment on BXPC-3, 7.5 µM.

In the case of `O=C1CCC(N2C(=O)c3cccc(NCCCNC(=O)c4cc5c(o4)C(=O)c4ccccc4C5=O)c3C2=O)C(=O)N1` (centres undefined), the IC50 in the experiment with MIA PaCa-2 worked out at 2.7 µM; in the experiment on BXPC-3, 3.5 µM.

With `O=C1CCC(N2C(=O)c3cccc(C#CCCCNC(=O)c4cc5c(o4)C(=O)c4ccccc4C5=O)c3C2=O)C(=O)N1` (centres undefined), the values for the IC50 in the experiment with HEK293, in the experiment on MIA PaCa-2 and in the experiment on BXPC-3 were 18.6 µM, 2.1 µM and 5.3 µM, respectively.

For `O=C1CCC(N2C(=O)c3cccc(NCCCC4CCN(CCNC(=O)c5cc6c(o5)C(=O)c5ccccc5C6=O)CC4)c3C2=O)C(=O)N1` (centres undefined), the IC50 in the experiment on BXPC-3 was 0.6 µM.

As to `O=C1CCC(N2C(=O)c3cccc(NCCCCCCNC(=O)c4cc5c(o4)C(=O)c4ccccc4C5=O)c3C2=O)C(=O)N1` (centres undefined), the IC50 is 3 µM in the experiment on MIA PaCa-2 and 4.2 µM with BXPC-3.

As for `O=C1CCC(N2C(=O)c3cccc(NCCOCCOCCOCCOCCNC(=O)c4cc5c(o4)C(=O)c4ccccc4C5=O)c3C2=O)C(=O)N1` (centres undefined), the IC50 in the experiment on HEK293 is greater than 10 µM; with MIA PaCa-2, 4.4 µM; with BXPC-3, 10.1 µM.

Consider `O=C1CCC(N2C(=O)c3cccc(OCCCCNC(=O)c4cc5c(o4)C(=O)c4ccccc4C5=O)c3C2=O)C(=O)N1` (centres undefined), for which the IC50 is greater than 10 µM with HEK293, 2 µM in the experiment on MIA PaCa-2 and 4.2 µM in the experiment on BXPC-3.

As for `O=C1CCC(N2C(=O)c3cccc(NCCN4CCN(CCNC(=O)c5cc6c(o5)C(=O)c5ccccc5C6=O)CC4)c3C2=O)C(=O)N1` (centres undefined), the IC50 with MIA PaCa-2 worked out at 18.1 µM; in the experiment with BXPC-3, 25.6 µM.

Consider `O=C1CCC(N2C(=O)c3cccc(NCCCCCNC(=O)c4cc5c(o4)C(=O)c4ccccc4C5=O)c3C2=O)C(=O)N1` (centres undefined), for which the IC50 in the experiment on HEK293 was greater than 10 µM; in the experiment on MIA PaCa-2, 1.8 µM; in the experiment on BXPC-3, 3.2 µM.

For the compound `O=C1CCC(N2C(=O)c3cccc(OCCOCCOCCNC(=O)c4cc5c(o4)C(=O)c4ccccc4C5=O)c3C2=O)C(=O)N1` (centres undefined), the IC50 in the experiment with MIA PaCa-2 is 3.8 µM; in the experiment on BXPC-3, 8.2 µM.

`O=C1CCC(N2C(=O)c3cccc(NCCC4CCN(CCNC(=O)c5cc6c(o5)C(=O)c5ccccc5C6=O)CC4)c3C2=O)C(=O)N1` (centres undefined): the IC50 in the experiment with MIA PaCa-2 and with BXPC-3 was 1.1 µM in each case.

As to `O=C1CCC(N2C(=O)c3cccc(NCCOCCNC(=O)c4cc5c(o4)C(=O)c4ccccc4C5=O)c3C2=O)C(=O)N1` (centres undefined), the IC50 turned out to be 2.6 µM in the experiment on MIA PaCa-2 and 4.6 µM in the experiment on BXPC-3.

As to `Nc1cccc2c1C(=O)N(C1CCC(=O)NC1=O)C2=O` (centres undefined) [POMALIDOMIDE], the IC50 with MIA PaCa-2 and with BXPC-3 was greater than 30 µM each time.

Turning to `O=C1CCC(N2C(=O)c3cccc(NCCCCNC(=O)c4cc5c(o4)C(=O)c4ccccc4C5=O)c3C2=O)C(=O)N1` (centres undefined), the half-maximal inhibitory concentration (IC50) was 1.6 µM in the experiment with MIA PaCa-2 and 4.1 µM in the experiment on BXPC-3.

As for `O=C(COc1cccc2c1C(=O)N(C1CCC(=O)NC1=O)C2=O)NCCOCCOCCNC(=O)c1cc2c(o1)C(=O)c1ccccc1C2=O` (centres undefined), the results for the IC50 with MIA PaCa-2 and with BXPC-3 were 16.7 µM and 20.4 µM, respectively.

For the compound `O=C(COc1cccc2c1C(=O)N(C1CCC(=O)NC1=O)C2=O)NCCOCCOCCOCCNC(=O)c1cc2c(o1)C(=O)c1ccccc1C2=O` (centres undefined), the half-maximal inhibitory concentration (IC50) turned out to be 3.7 µM in the experiment on MIA PaCa-2 and 6 µM in the experiment on BXPC-3.

With `O=C1CCC(N2C(=O)c3cccc(NCCNC(=O)c4cc5c(o4)C(=O)c4ccccc4C5=O)c3C2=O)C(=O)N1` (centres undefined), the IC50 in the experiment with HEK293 is greater than 30 µM; in the experiment on MIA PaCa-2, 4 µM; in the experiment on BXPC-3 it was 1.7 µM.

In the case of `O=C1CCC(N2C(=O)c3ccc(NCCOCCOCCNC(=O)c4cc5c(o4)C(=O)c4ccccc4C5=O)cc3C2=O)C(=O)N1` (centres undefined), the IC50 in the experiment with HEK293 was greater than 10 µM.

Consider `O=C1CCC(N2Cc3c(CCCCCNC(=O)c4cc5c(o4)C(=O)c4ccccc4C5=O)cccc3C2=O)C(=O)N1` (centres undefined), for which the IC50 in the experiment with MIA PaCa-2 worked out at 6.4 µM; in the experiment with BXPC-3, 13.8 µM.
